Source: PubChem (several laboratories)
GPR7 antag – blocks human GPR7 receptor signaling; P48145; GPR7-expressing cells, fluorescence antagonist assay; inhibition, % at 4.4 µM; hit rate 1.1% among 290,000; AID 1861; in the data active = inhibition above about 16%, passing the limit was not always enough;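 note: cells stimulated with the agonist NPW; 0% = agonist with vehicle and 100% = vehicle without agonist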
NS3 helicase inh – inhibitors of Hepatitis C virus NS3 helicase | NS3 helicase DNA unwinding, Cy5 molecular beacon fluorescence | inhibition, % at 10.9 µM | hit rate 0.56% among 290,000 | AID 1800;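 active = inhibition above the mean of all tested compounds plus 3 SD, set per campaign, cut at about 35% in these data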;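 note: 0% = DMSO wells and 100% = thioflavine S control wells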
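assay system = NS3 helicase fragment of HCV | buffer or medium = MOPS pH 6.5, MgCl2, DTT, Tween20, BSA | timing = 60 min unwinding reaction at 25 °C after ATP addition | signal = Cy5 beacon fluorescence read at start and 1 h | read-out basis = % inhibition of unwinding | control set = low DMSO, high thioflavine S at 110 µM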
EBV gp42 inh – inhibitors of Epstein-Barr virus glycoprotein 42. Q1HVG2. Fluorescence polarization binding assay, mP read-out. inhibition, % (tested at 21.74 µM). hit rate 0.42% among 220,000. AID 1085; in the data active = inhibition above about 50%
Target sequence (Q1HVG2 whole entry, looked up): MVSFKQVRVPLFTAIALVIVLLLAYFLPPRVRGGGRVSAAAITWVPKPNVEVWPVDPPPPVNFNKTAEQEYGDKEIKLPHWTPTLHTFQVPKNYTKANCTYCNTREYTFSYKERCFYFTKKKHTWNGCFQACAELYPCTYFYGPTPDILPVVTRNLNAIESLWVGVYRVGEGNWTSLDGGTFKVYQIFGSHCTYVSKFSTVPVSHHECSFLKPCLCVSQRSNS
EBNA-1 inhibitor – blocks EBNA-1 binding to DNA; EBNA-1 DNA binding, fluorescence polarization; inhibition, % at 14.8 µM; hit rate 0.34% among 300,000; AID 1950; in the data active = inhibition above about 28%
core dimer inh – blocks dimerization of HCV core protein; TR-FRET GST/Flag-core106 dimerization, 1536-well; inhibition, % at 5 µM; hit rate 0.33% among 300,000; AID 1899;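 active = inhibition above the mean of all tested compounds plus 3 SD, set per screening campaign, cut at about 45% in these data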
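Assay system: tagged HCV core106 pair (GST and Flag); medium: KF-containing HEPES buffer, pH 7.45, DTT, CHAPS, BSA; also added: Eu donor and XL665 acceptor anti-tag antibodies; dosing: 5 µM single dose; timing: compound-protein-antibody incubation 4 h at 22.5 °C; signal: TR-FRET 671 and 617 nm emission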
ZTA DNA inh – blocks Epstein-Barr virus ZTA, an EBNA-1 counter-screen | P03206 | ZTA-DNA binding, fluorescence polarization | inhibition, % at 11 µM | hit rate 0.15% among 320,000; in the data active = inhibition above about 33%
Target sequence (P03206 whole entry, looked up): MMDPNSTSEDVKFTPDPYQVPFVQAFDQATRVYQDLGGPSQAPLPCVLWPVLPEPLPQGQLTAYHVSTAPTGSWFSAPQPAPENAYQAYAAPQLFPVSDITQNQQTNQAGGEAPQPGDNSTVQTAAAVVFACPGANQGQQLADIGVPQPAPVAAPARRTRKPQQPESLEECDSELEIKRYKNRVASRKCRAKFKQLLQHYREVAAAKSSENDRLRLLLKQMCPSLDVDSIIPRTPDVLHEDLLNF
NS3 helicase cf – confirmation of Hepatitis C virus NS3 helicase inhibitors; shares compounds with NS3 helicase inh; NS3 helicase DNA unwinding, Cy5 molecular beacon fluorescence; inhibition, % at 10.9 µM; hit rate 31% among 1,600;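 active = inhibition above the mean of all tested compounds plus 3 SD, cutoff set per campaign, cut at about 36% in these data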
FID counter trip – displaces DNA intercalator in HCV helicase counter-screen; DNA fluorescent intercalator displacement, fluorescence; inhibition, % at 7.9 µM; hit rate 4% among 1,600; shares compounds with NS3 helicase inh; in the data active = inhibition above about 37%;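 note: 0% = vehicle and 100% = reference compound; higher means more displacement of ethidium bromide from the DNA hairpin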
DNA FID DR – counter-screen for HCV NS3 helicase inhibitors: DNA intercalator displacement dose response; shares compounds with NS3 helicase inh; fluorescent intercalator displacement from DNA, fluorescence; IC50, µM; 120 tested, under 10 active; call rule not given here
An asterisk follows results filed as active; . = no result shown. Compounds with a hit are over-represented: about 2.3% of the library has one in this group of screens.

SMILES	GPR7 antag	NS3 helicase inh	EBV gp42 inh	EBNA-1 inhibitor	core dimer inh	ZTA DNA inh	NS3 helicase cf	FID counter trip	others
NNc1nc2sc3c(c2c(=O)n1Cc1ccccc1)CCC3	-8	44*	1	-8	20	-28	10	-16
CC(C)(C)NC(=O)CSc1nc(O)cc(=O)n1-c1ccccc1F	-14	6	-78	5	-5	-1	.	.
CCOc1ccc(N2C(=O)CC(N3CCN(c4ccc([N+](=O)[O-])cc4)CC3)C2=O)cc1 (centres undefined)	-4	47*	.	-6	-5	-27	-11	-4
CC(C(=O)NCc1ccco1)n1cc([N+](=O)[O-])cn1 (centres undefined)	5	-9	-11	-2	-3	11	.	.
Cc1cc(C)c2c(c1)NC(C(=O)O)C1CC=CC21 (centres undefined)	11	44*	.	-3	39	11	98*	-7	DNA FID DR=>79
CCN(CC)CCn1cnc2c([nH]c3cccc(OC)c32)c1=O	-17	42*	-4	-11	-2	-1	-16	2
O=C(Cc1ccc([N+](=O)[O-])cc1)NCc1ccccn1	-8	-1	-7	-3	-1	6	.	.
C=CCn1c(SCC(=O)NCCCC)nc2scc(-c3ccco3)c2c1=O	-5	50*	-14	10	2	5	82*	-9	DNA FID DR=>79
C[C@H]1c2cccc(O)c2C(O)=C2C(=O)C3(O)C(O)=C(C(N)=O)C(=O)[C@@H](N(C)C)[C@@H]3[C@@H](O)[C@@H]21 (some centres undefined)	.	.	.	5	-1	-10	.	.
O=C(Nc1cccc(-n2cnnn2)c1)c1ccccc1Br	25	53*	.	-7	-7	-16	-9	4
O=C(CCc1nnc2ccc(N3CCCC3)nn12)Nc1ccc(F)c(F)c1	0	1	.	12	-2	4	.	.
O=C(c1ccccc1)c1coc2c1C(=O)c1ccccc1C2=O	-9	11	13	5	1	-22	.	.
Cc1ccc(C)c(N2CCN(C3CCCC(C)C3)CC2)c1 (centres undefined)	17	1	.	-3	8	4	.	.
S=c1nc[nH]c2c1cnn2Cc1ccccc1	6	41*	.	.	.	.	2	-4
CCSc1nc2sc3c(c2c(=O)n1CC)CCC3	-19	-7	.	.	.	.	.	.
COc1ccc(CN(C)C(=O)c2cc(S(=O)(=O)N3CCOCC3)ccc2N2CCCC2)cc1	.	.	.	-5	3	4	.	.
CC(C)Nc1nc(Oc2ccc(=O)n(-c3ccccc3)n2)nc(N(C)C)n1	-9	36*	-12	4	0	9	-3	-20
Cc1cccc(-c2oc3ccc(-c4ccc5c(c4)OCO5)cc3c2/C=C/c2ccc(N)cc2)c1	-5	45*	.	5	1	5	-8	17
O=C1Cc2cc(S(=O)(=O)Nc3ccccc3Cl)cc3c2N1CCC3	4	1	.	11	10	10	.	.
CNc1ccc(Br)cc(C(=O)/C=C/c2cc(OC)ccc2OC)c1=O	10	40*	25	1	24	3	61*	-9	DNA FID DR=>79
CC(Oc1ccc(Cl)cc1)c1ccc(C#N)c(=O)[nH]1 (centres undefined)	-9	-18	-8	13	5	11	.	.
Cc1cc(C)c(NC(=O)c2ccc(CNS(=O)(=O)c3cc(C(F)(F)F)ccc3Cl)cc2)c(C)c1	-12	36*	-5	-3	15	-1	-4	-14
CCCOc1ccc(-c2nc(SCc3ccccc3)[nH]c(=O)c2C#N)cc1OC	-10	36*	.	17	22	11	91*	-14	DNA FID DR=>79
N#Cc1c(SCC(=O)Nc2ccc(C(F)(F)F)cc2)sc2c(O)cc(=O)[nH]c12	-4	14	.	4	2	-2	.	.
